Assay results pooled from the literature.
Lines come from different studies, so protocols differ.
PIK3CA: Phosphatidylinositol 4,5-bisphosphate 3-kinase catalytic subunit alpha isoform (PIK3CA, Homo sapiens, UniProt P42336)
FOLH1: Glutamate carboxypeptidase 2 (FOLH1, Homo sapiens, UniProt Q04609)
PIK3CB: Phosphatidylinositol 4,5-bisphosphate 3-kinase catalytic subunit beta isoform (PIK3CB, Homo sapiens, UniProt P42338)
T1R2/T1R3: T1R2/T1R3 (Homo sapiens, UniProt Q7RTX0+Q8TE23)

SMILES	target	read-out	mode	method	endpoint	value
CN(C)C(=O)c1cc2cnc(Nc3cc(C(F)(F)F)c(-c4cccc5c(=O)cc(N6CCOCC6)oc45)cn3)nc2n1C1CCCC1	PIK3CA	enzyme activity	inhibitor	radiometric	IC50	> 10 µM
CC1(C)CN(CCCCC(=O)N[C@H](Cc2ccccc2)C(=O)N[C@H](Cc2ccccc2)C(=O)N[C@H](CCCCNC(=O)CCCCCCC(=O)NCCCC[C@H](NC(=O)N[C@@H](CCC(=O)O)C(=O)O)C(=O)O)C(=O)O)CC[N]2CC(C)(C)[S][Tc]2(=[O])[S]1 (some centres unmarked)	FOLH1	binding	–	radioligand	Kd	0.0133 µM
CC(C)c1cccc(C(C)C)c1N=C1C(=O)N(Cc2ccc(Br)cc2)c2ccccc21	PIK3CB	enzyme activity	inhibitor	ADP detection	IC50	0.0862 µM
O=S(=O)(O)NC1CCCCC1	T1R2/T1R3	calcium signal	agonist	–	EC50	2750 µM
O=C(O)CC[C@H](NC(=O)N[C@@H](CCCCNC(=O)CCCCCCC(=O)NCCCC[C@@H](NC(=O)[C@H](CCC(=O)O)NC(=O)[C@H](CCC(=O)O)NC(=O)CCC(=O)NCCCN1CC[S][Tc]2(=[O])[S]CC[N]2CC1)C(=O)O)C(=O)O)C(=O)O (some centres unmarked)	FOLH1	binding	–	radioligand	Kd	0.0068 µM
CN1CCN(c2cc(=O)c3ccc(Nc4ncc5cc(C(=O)N(C)C)n(C6CCCC6)c5n4)cc3o2)CC1	PIK3CA	enzyme activity	inhibitor	radiometric	IC50	> 10 µM
O=C1C(=Nc2ccc(Cl)cc2)c2ccccc2N1Cc1ccc(Br)cc1	PIK3CA	enzyme activity	inhibitor	ADP detection	IC50	0.0298 µM
CC[C@H](C)[C@H](NC(=O)[C@H](Cc1nc2ccccc2s1)NC(=O)CCC(=O)O)C(=O)N[C@H]1CCc2cccc3c2N(C1=O)[C@H](C(=O)NCc1cn[nH]n1)C3	Granzyme B (GZMB, Homo sapiens, UniProt P10144)	enzyme activity	inhibitor	fluorescence	Ki	0.0378 µM
CCc1ccc(N=C2C(=O)Nc3ccccc32)cc1	PIK3CA	enzyme activity	inhibitor	ADP detection	IC50	0.098 µM
CN(C)C(=O)c1cc2cnc(Nc3ccc4c(=O)cc(N5CCOCC5)oc4c3)nc2n1C1CCCC1	PIK3CA	enzyme activity	inhibitor	radiometric	IC50	0.0325 µM
CC1(C)CN(CCCCC(=O)N[C@@H](CCCCNC(=O)CCCCCCC(=O)NCCCC[C@H](NC(=O)N[C@@H](CCC(=O)O)C(=O)O)C(=O)O)C(=O)O)CC[N]2CC(C)(C)[S][Tc]2(=[O])[S]1 (some centres unmarked)	FOLH1	binding	–	radioligand	Kd	0.0144 µM
OC[C@H]1O[C@H](O[C@]2(CCl)O[C@H](CCl)[C@@H](O)[C@@H]2O)[C@H](O)[C@@H](O)[C@H]1Cl	T1R2/T1R3	calcium signal	agonist	–	EC50	232 µM
COc1cc(N=C2C(=O)N(Cc3ccccc3)c3ccccc32)cc(OC)c1	PIK3CB	enzyme activity	inhibitor	ADP detection	IC50	0.038 µM
COc1nc(-c2cccc(-c3ccccc3)c2C)ccc1CNCCNC(=O)CCCCCCCCCCC(=O)N1CCN(CCNC(=O)c2cc3c(=O)n4cccc(C)c4nc3n(CCc3cccs3)c2=N)CC1	Speckle-type POZ protein (SPOP, Homo sapiens, UniProt O43791)	binding	–	BLI	Kd	2.64 µM
